Here are results for one molecule from ChEMBL document CHEMBL1121642, “Synthesis and antiherpetic activity of some 4-[(aryloxy)alkyl]pyrazoles” (1981).

Common to all, as to assay type: functional
Test [1] has as its system Mus musculus. Briefly: Effect on the survival rate of mouse infected with herpes genitalis (HSV-2) administered intravaginally at 5% dosage twice in a day. The procedure, abridged: (§1)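 HSV-2 mouse genital model, infected intravaginally. Drug prepared in water + 1% gum tragacanth and given intravaginally b.i.d. via saturated cotton tampons, starting 4 h postinfection. Tampons were re-dosed with 0.02 mL 6 h after insertion and replaced daily. Test ended at day 14, with survivors assigned survival time >14 days. Read-out: % survival and average survival time.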

In a further test the test system is Human alphaherpesvirus 2. Description: (§2) Effect on the survival rate of mouse infected with herpes genitalis (HSV-2) administered intravaginally at 2% dosage twice in a day. Summed up: as §1
Test [2] concerns Mus musculus. The description is as §2. Summed up:
as §1

Regarding `O=C(O)CP(=O)(O)O` [FOSFONET], the Average survival with Mus musculus [1] and in the test on Mus musculus [2] was above 13 days each time. The Survival in the test with Mus musculus [1] and in the test on Human alphaherpesvirus 2 was 90% throughout.
